Laboratory results: article PMC7125423 (Archives of Pharmacal Research, 2020)
Values joined by “and” are separate entries in the source; they are usually repeats but may differ in a detail not shown here. Identical values can stand only once.

Columns and labels:
[1] = target: influenza H1N1 virus neuraminidase (Influenza A virus, UniProt P03468); assay: Neuraminidase inhibition screening assay; type: biochemical
MDCK cells = assay: Cell viability assay; type: cell-based, canine; settings: 24 h, MTT
In short: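 Confluent MDCK cells (grown in DMEM with 10% FBS, penicillin and streptomycin, 5% CO2) were exposed to graded concentrations of test compound for 24 h. Viability was measured by MTT. The maximum non-toxic dose was taken from this assay and then used in the infection assays.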

[2] = test system: influenza virus A/Font Monmouth/47(H1N1, FM1); type: cell-based
neuraminidase = type: cell-based, influenza virus A/Font Monmouth/47(H1N1, FM1)
IAV nucleoprotein (NP) = assay: Indirect immunofluorescence of viral NP in H1N1-infected MDCK cells; type: cell-based, influenza virus A/Font Monmouth/47(H1N1, FM1); settings: at MNTD, 8 h after infection, compared to virus group
In short: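 Confluent MDCK monolayers were infected with 100 μL of 100 TCID50 H1N1 for 2 h at 37 °C. Inoculum was removed and test compound was added at its maximum non-toxic dose in DMEM. At 8 h post-infection, cells were fixed in ice-cold acetone/methanol (40:60) for 15 min. Staining used mouse anti-NP monoclonal antibody (1:100 in PBS, 1 h), then Alexa Fluor 488 anti-mouse IgG (1:100, 1 h), with DAPI for nuclei; imaged by fluorescence microscopy.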

[3] = test system: influenza A/Font Monmouth/47(H1N1, FM1) virus; set-up: species or system NIH mice; settings: mouse, in vivo
[4] = Dose safety of curcumin in mice; type: in vivo; settings: 100 mg/kg/day
[5] = test system: influenza A/Font Monmouth/47(H1N1, FM1) virus; assay: Survival experiments in IAV-infected mice; type: in vivo, NIH mice; settings: 100, 50 and 25 mg/kg/day, pre-infection and post-infection, oral gavage, 2 LD50, vs placebo
TNF-α = assay: Cytokine in lung homogenate of IAV-infected mice; type: in vivo; settings: day 5 after infection; different doses, except 25 mg/kg/day
In short: (§1)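 Female SPF NIH mice (13–15 g) were infected with mouse-adapted IAV A/Font Monmouth/47 (H1N1, FM1). Controls were normal and placebo (saline, 0.5% Tween 80) groups. On day 5 post-infection, lungs were homogenised and centrifuged (4000×g, 15 min, 4 °C), and supernatants were stored at −80 °C. Cytokines were measured by anti-mouse ELISA kits; n = 10; mean ± SD of 3 separate experiments.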

IL-6 = assay: Cytokine in lung homogenate of IAV-infected mice; type: in vivo; settings: day 5 after infection; different doses (100, 50, 25 mg/kg/day)
In short: as §1

IFN-γ = assay: Cytokine in lung homogenate of IAV-infected mice; type: in vivo; settings: day 5 after infection; different doses (100, 50, 25 mg/kg/day)
In short: as §1

[6] = IC50, NA activity inhibition assay

Sequence of influenza H1N1 virus neuraminidase (P03468 whole entry): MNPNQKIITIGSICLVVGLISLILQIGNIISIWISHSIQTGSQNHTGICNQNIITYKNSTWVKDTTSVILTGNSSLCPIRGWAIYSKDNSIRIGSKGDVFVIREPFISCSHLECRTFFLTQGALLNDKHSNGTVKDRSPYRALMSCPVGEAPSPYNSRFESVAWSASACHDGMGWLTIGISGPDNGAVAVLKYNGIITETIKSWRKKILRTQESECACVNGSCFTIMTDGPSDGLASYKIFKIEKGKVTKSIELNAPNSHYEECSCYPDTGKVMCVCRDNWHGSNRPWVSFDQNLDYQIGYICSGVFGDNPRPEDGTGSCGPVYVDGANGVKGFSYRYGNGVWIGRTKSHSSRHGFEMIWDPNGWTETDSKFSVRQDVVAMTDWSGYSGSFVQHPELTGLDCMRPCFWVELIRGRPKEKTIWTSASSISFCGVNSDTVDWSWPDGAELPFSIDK

| Compound | IC50 [1, 6] [µM] | MNTD (maximum non-toxic dose) (MDCK cells) [µM] | decrease of mRNA expression level of M gene [2] | mRNA expression level of M gene [2] [µM] | decrease of NA activity (neuraminidase) | neuraminidase activity in cell supernatant (neuraminidase) [mU/mL] | viral NP localisation (immunofluorescence) (IAV nucleoprotein (NP)) | also measured |
| --- | --- | --- | --- | --- | --- | --- | --- | --- |
| O=C(/C=C/c1ccc(O)cc1)CC(=O)/C=C/c1ccc(O)cc1 [Bisdemethoxycurcumin] | 70.1 | 20 | about 2.13 fold | 0.47 ± 0.11 | 2.45 fold | 0.40 ± 0.01 | a strong green fluorescent signal was observed in the cytoplasm |  |
| COc1cc(/C=C/C(=O)CC(=O)/C=C/c2ccc(O)c(OC)c2)ccc1O [Curcumin-d6] |  |  |  |  |  |  |  | IC50 ([1]; NA activity inhibition assay): 18800 µM |
| [2H]C([2H])([2H])Oc1cc(/C=C/C(=O)CC(=O)/C=C/c2ccc(O)c(OC([2H])([2H])[2H])c2)ccc1O [Curcumin-d6] |  |  |  |  |  |  |  | pIC50 (expt.) ([1]; converted from IC50): 1.73 |
| COc1cc(/C=C/C(=O)CC(=O)/C=C/c2ccc(O)c(OC)c2)ccc1O [Curcumin] | 450 | 25 | about 5.26 fold | 0.19 ± 0.03 | about 2.04 fold | 0.48 ± 0.03 | less NP was observed in the cytoplasm | Lung index inhibition [3]: 22.42% and 23.6% and 35.75^** %; Lung pathological change degree [3]: 1.10 ± 0.39 and 0.92 ± 0.47 and 1.02 ± 0.55; weight and clinical symptoms (dose safety) [4]: remained stable in weight and showed no significant clinical symptoms; average survival time [5]: prolonged the average survival time; death protection rate [5]: promote the death protection rate significantly; TNF-α level in lung homogenate (TNF-α): significantly attenuated the increases; IL-6 level in lung homogenate (IL-6): significantly attenuated the increases; IFN-γ level in lung homogenate (IFN-γ): significantly attenuated the increases |
| COc1cc(/C=C/C(O)=C/C(=O)/C=C/c2ccc(O)cc2)ccc1O [Demethoxycurcumin] | 200 |  |  |  |  |  |  |  |
| COc1cc(/C=C/C(=O)CC(=O)CCc2ccc(O)c(OC)c2)ccc1O [Dihydrocurcumin] |  | 20 | ~1.20 fold | 0.83 ± 0.09 | ~1.81 fold | 0.54 ± 0.02 | a strong green fluorescent signal was observed in the cytoplasm | IC50 ([1]; NA activity inhibition assay): 219 µM; pIC50 (expt.) ([1]; converted from IC50): 3.66 |
| COc1ccc(/C=C/C(=O)/C=C(O)/C=C/c2ccc(OC)c(OC)c2)cc1OC [Dimethylcurcumin] | 1610 |  |  |  |  |  |  |  |
| COc1cc(CCC(=O)CC(O)CCc2ccc(O)c(OC)c2)ccc1O (centres unmarked) [Hexahydrocurcumin] | 33700 |  |  |  |  |  |  | IC50 ([1]; pIC50 (expt.), converted from IC50): 33900 µM |
| COc1cc(CCC(O)CC(O)CCc2ccc(O)c(OC)c2)ccc1O (centres unmarked) [Octahydrocurcumin] | 1530 |  |  |  |  |  |  |  |
| CCC(CC)O[C@@H]1C=C(C(=O)O)C[C@H](N)[C@H]1NC(C)=O [Oseltamivir carboxylate, reference compound] |  |  | about 11.11 fold |  |  |  |  |  |
| NC(=O)c1ncn([C@@H]2O[C@H](CO)[C@@H](O)[C@H]2O)n1 [Ribavirin, reference compound] |  |  |  |  |  |  |  | Lung index [3]: 0.94 ± 0.29; Lung index inhibition [3]: 43%; Lung pathological change degree [3]: 0.87 ± 0.52 |
| COc1cc(CCC(=O)CC(=O)CCc2ccc(O)c(OC)c2)ccc1O [Tetrahydrocurcumin] | 203 |  |  |  |  |  |  |  |
| Tetramethylcurcumin |  | 15 | about 3.85 fold | 0.26 ± 0.07 | 2.65 fold | 0.37 ± 0.06 | less NP was observed in the cytoplasm | IC50 ([1]; NA activity inhibition assay): 226 µM; pIC50 (expt.) ([1]; converted from IC50): 3.65 |
